Assay results published in paper PMC8189251 (ACS chemical biology, 2021).
pIC50: −log10 of the molar value.

Legend:
U2 snRNP = conditions: bypassed by an ATP-dependent rearrangement; cited from earlier work
SF3B [1] = target: T1, SF3B (Homo sapiens, UniProt O75533+Q7RTV0); format: biochemical; conditions: for splicing efficiency, first incubation at 30°C compared to 4°C before excess iHB: 1 μM inhibitor, then 100 μM iHB
SF3B [2] = target: T1, SF3B; conditions: cited from earlier work; for splicing products with inhibitor alone: 1 μM inhibitor alone in in vitro splicing reaction
U2 snRNA = experiment: RNase H cleavage analysis of U2 snRNA accessibility in nuclear extract; format: biochemical, human; conditions: 1 μM, 10 minutes at 30°C
Procedure, shortened: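 HeLa nuclear extract (40%), ATP-depleted 10 min at 30°C, in 60 mM potassium glutamate, 2 mM Mg acetate, 0.1 mg/mL tRNA, ±2 mM ATP, with test compound or DMSO, 10 min, 30°C. Oligos against U2 nt 24–38 or 32–46 (5 μM) were added for 15 min for endogenous RNase H cleavage, then DNase-removed. Read-out: primer extension (³²P primer, U2 97–117; MMLV RT, 53°C, 30 min), denaturing gel, phosphorimaging.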

Row | SMILES | effect on U2 snRNPs ability to engage an oligo containing the branch sequence (U2 snRNP) | splicing efficiency, first incubation at 30°C compared to 4°C before excess iHB (SF3B [1]) | splicing products with inhibitor alone (SF3B [2]) | pIC50 (SF3B [2]; read-out: IC50 value for in vitro splicing, HeLa nuclear extract) | splicing efficiency, inhibitor incubated before excess iHB competitor (SF3B [1]; 1 μM inhibitor 10 min, then 100 μM iHB 10 min) | splicing products, inhibitor followed by DMSO (SF3B [1]; 1 μM inhibitor 10 min, then DMSO 10 min, 4°C) | off-rate (SF3B [1]; inferred from order of addition, not direct binding) | effect on ATP-dependent changes in U2 snRNA cleavage (U2 snRNA)
1 | CC[C@H](O)[C@@H](C)[C@H]1O[C@@H]1C[C@@](C)(O)/C=C/C=C(\C)[C@H]1OC(=O)C[C@H](O)CC[C@@](C)(O)[C@@H](OC(=O)N2CCN(C3CCCCCC3)CC2)/C=C/[C@@H]1C [E7107] | inhibits | – | – | – | – | – | – | –
2 | CO[C@H]([C@@H](C)[C@H]1O[C@]1(C)C[C@H](C)/C=C/C=C(\C)[C@H]1O[C@@H](CC(=O)O)CC[C@@H]1C)[C@@H](C)O [compound 1, herboxidiene] | – | lower | not detected | 6.52 | – | – | – | –
3 | CO[C@]1(C)C[C@@]2(CO2)[C@H](O)[C@@H](/C=C/C(C)=C/C[C@@H]2O[C@H](C)[C@H](NC(=O)/C=C\[C@H](C)OC(C)=O)C[C@@H]2C)O1 [SSA, spliceostatin A] | – | lower | not detected | – | greatly reduced | no splicing products | very slow | does not interfere
